What was measured:
[1] = organism: Cavia porcellus; assay: Inhibition of Phospholipase A2 induced contraction of GP lung tissue; assay type: functional
In short: (§1)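 Guinea pig lung pleural strips were contracted with either hnps-PLA2 or arachidonic acid, the latter serving as the control challenge for selectivity. Antagonism is given as KB.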

[2] = biological target: T1, Phospholipase A2 (Homo sapiens, UniProt P04054); assay: Compound was tested for inhibition of human secretory pancreatic Phospholipase A2
T1 sequence (P04054 whole entry): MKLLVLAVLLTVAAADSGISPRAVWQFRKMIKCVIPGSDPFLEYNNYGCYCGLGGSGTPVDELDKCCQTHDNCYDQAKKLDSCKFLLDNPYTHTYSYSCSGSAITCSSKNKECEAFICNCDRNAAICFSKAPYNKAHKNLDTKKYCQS

[3] = Mole fraction is the IC50 concentration divided by the total lipid concentration (4000 uM) in DOC/PC assay; assay type: functional
In short: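 The value is a mole fraction: the DOC/PC assay IC50 (3 nM hnps-PLA2; 3 mM DOC/1 mM [14C]PC micelles; 1 h at 40 °C; released [14C]oleic acid counted) divided by the total lipid concentration of 4000 µM.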

[4] = Mole fraction of the IC50 concentration of compound divided by the total lipid concentration (1230 uM) in a chromogenic assay; assay type: functional
[5] = organism: Cavia porcellus; assay: Inhibition Arachidonic acid(AA) induced contraction of GP lung tissue; assay type: functional; in short: as §1
[6] = biological target: T2, Phospholipase A2, major isoenzyme (Sus scrofa, UniProt P00592); assay: Compound was tested for inhibition of porcine secretory pancreatic PLA2
T2 sequence (P00592 whole entry): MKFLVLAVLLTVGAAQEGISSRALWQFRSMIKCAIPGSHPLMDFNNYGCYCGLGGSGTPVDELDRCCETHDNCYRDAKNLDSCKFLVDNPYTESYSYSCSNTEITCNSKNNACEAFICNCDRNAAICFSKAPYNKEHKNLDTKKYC

[7] = biological target: T3, Phospholipase A2, membrane associated (Homo sapiens, UniProt P14555); assay: Inhibition of human nonpancreatic secretory Phospholipase A2 through chromogenic assay
T3 sequence (P14555 whole entry): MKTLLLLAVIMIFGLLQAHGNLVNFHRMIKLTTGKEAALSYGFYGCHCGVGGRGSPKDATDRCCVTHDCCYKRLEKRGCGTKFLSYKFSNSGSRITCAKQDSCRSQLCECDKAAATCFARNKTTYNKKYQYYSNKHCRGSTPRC

[8] = biological target: T3, Phospholipase A2, membrane associated; assay: Inhibition of human nonpancreatic secretory Phospholipase A2 through DOC/PC assay
In short: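 hnps-PLA2 (10 ng per tube; 3 nM) was preincubated with test compound in DMSO in pH 8 Tris buffer with 0.2 M NaCl, 2 mM CaCl2 and fatty-acid-free BSA. The substrate was sonicated mixed micelles (final 3 mM deoxycholate/1 mM PC) with [14C]-palmitoyl-oleoyl-PC. Reactions ran 1 h at 40 °C and were stopped with Dole reagent. Released [14C]oleic acid was extracted with heptane/silica and counted. IC50 was calculated against diluent controls.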

[9] = biological target: T1, Phospholipase A2; assay: Compound was evaluated to inhibit human secretory pancreatic Phospholipase A2
[10] = biological target: T2, Phospholipase A2, major isoenzyme; assay: Compound was tested for inhibition of porcine secreted pancreatic PLA2
[11] = biological target: T1, Phospholipase A2; assay: Compound was tested for inhibition of human secretory pancreatic PLA2
[12] = biological target: T1, Phospholipase A2; assay: Compound was tested for inhibition of human secreted pancreatic PLA2
[13] = biological target: T2, Phospholipase A2, major isoenzyme; assay: Compound was tested for inhibition of porcine secretory pancreatic Phospholipase A2

Row | Compound | KB [1] [µM] | Mole fraction [3] | Mole fraction [4] | ED50 [5] [µM] | IC50 [7] [µM] | IC50 [8] [µM] | also measured
1 | CCc1c(C(=O)C(N)=O)c2c(OCC(=O)O)cccc2n1Cc1ccccc1 [VARESPLADIB] | 0.083 | 1.8e-06 | 7.3e-06 | >30 | – | – | IC50 [2]: 0.228 µM; IC50 [6]: 0.048 µM
2 | COc1cccc2c1c(CC(N)=O)c(C)n2Cc1ccccc1 | – | – | 0.00012 | – | 1.18 | – | –
3 | Cc1c(C(=O)C(N)=O)c2c(OCC(=O)O)cccc2n1Cc1cccc2ccccc12 | 0.128 | 4.3e-06 | 7.3e-06 | >30 | 0.009 | 0.017 | IC50 [2]: 1.2 µM
4 | CCc1c(C(=O)C(N)=O)c2c(OCC(=O)O)cccc2n1Cc1ccccc1Cc1ccccc1 | 0.052 | 1e-06 | 3.3e-06 | – | 0.004 | 0.004 | IC50 [2]: 0.062 µM
5 | CCc1c(C(=O)C(N)=O)c2c(CC(=O)O)cc(C)cc2n1Cc1ccccc1 | 0.124 | 2e-06 | 6.5e-06 | 3.16 | 0.008 | 0.008 | –
6 | Cc1c(C(=O)C(N)=O)c2c(/C=C/C(=O)O)cccc2n1Cc1ccccc1 | – | – | 0.036 | – | 46 | – | IC50 [9]: > 100 µM
7 | NC(=O)C(=O)c1c(C2CC2)n(Cc2ccccc2)c2cccc(OCC(=O)O)c12 | – | 1e-05 | 2.3e-05 | – | 0.028 | 0.041 | –
8 | CCc1c(C(=O)C(N)=O)c2c(NCC(=O)O)cccc2n1Cc1ccccc1 | – | – | 0.00081 | – | 1 | – | –
9 | COc1cccc2c1c(C(=O)C(N)=O)c(C)n2Cc1ccccc1 | – | – | 0.00012 | – | 0.551 | – | –
10 | Cc1c(C(=O)C(N)=O)c2c(OCCCC(=O)O)cccc2n1Cc1ccccc1-c1ccccc1 | – | – | 0.0002 | – | 0.243 | – | –
11 | CCc1c(C(=O)C(N)=O)c2c(OCC(=O)O)cccc2n1Cc1cccc(Cl)c1 | 0.11 | 6.3e-06 | 5.8e-06 | 5 | 0.007 | 0.025 | IC50 [10]: 0.003 µM; IC50 [11]: 0.39 µM
12 | COc1ccc2c(c1)c(C(=O)C(N)=O)c(C)n2Cc1ccccc1 | – | – | 0.00012 | – | 2.56 | – | –
13 | CCc1[nH]c2cccc(OCC(=O)O)c2c1C(=O)C(N)=O | 3.41 | – | 0.0013 | – | 1.6 | – | –
14 | CCCCCCCCn1c(C)c(C(=O)C(N)=O)c2c(OCC(=O)O)cccc21 | 0.061 | 4.5e-06 | 6.5e-06 | >30 | 0.008 | 0.018 | IC50 [12]: 0.78 µM
15 | CCc1c(C(=O)C(N)=O)c2c(N(CCC(=O)O)C(C)=O)cccc2n1Cc1ccccc1 | – | – | – | – | > 100 | – | –
16 | CCc1c(C(=O)C(N)=O)c2c(N(CC(=O)O)C(C)=O)cccc2n1Cc1ccccc1 | – | – | – | – | > 100 | – | –
17 | Cc1c(C(=O)C(N)=O)c2c(OCC(=O)O)cccc2n1Cc1ccccc1-c1ccccc1 | 0.068 | 7.5e-07 | 5e-06 | >10 | 0.006 | 0.003 | IC50 [13]: 0.097 µM; IC50 [2]: 0.364 µM
18 | CCc1c(C(=O)C(N)=O)c2c(OCC(=O)O)cccc2n1C(=O)c1ccccc1 | 0.34 | 9.8e-06 | 6.6e-05 | – | 0.081 | 0.039 | –
19 | Cc1c(C(=O)C(N)=O)c2c(CCC(=O)O)cccc2n1Cc1ccccc1 | 0.614 | – | 0.00012 | – | 0.145 | – | IC50 [9]: > 100 µM
20 | CCc1c(C(=O)C(N)=O)c2c(OC(CCc3ccccc3)C(=O)O)cccc2n1Cc1ccccc1 (stereo not drawn) | 0.293 | 6.5e-06 | 3.8e-05 | >30 | 0.046 | 0.026 | –
21 | NC(=O)C(=O)c1cn(Cc2ccccc2)c2cccc(OCC(=O)O)c12 | – | – | 8e-05 | – | 0.096 | – | –
22 | NC(=O)C(=O)c1cn(Cc2ccccc2)c2ccc(OCCCC(=O)O)cc12 | – | – | 0.048 | – | – | – | –
